Measured values published in ChEMBL document CHEMBL2390854, “Green synthesis of tetrahydropyrimidine analogues and evaluation of their antimicrobial activity” (2013).
Converted amounts (≈) assume the structure as drawn.

Experiments:
Escherichia coli [1] = assay: Antibacterial activity against Escherichia coli NCIM 2256 by broth dilution method; type: functional
Outline: (§1)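 MIC by broth dilution following CLSI guidelines. Ciprofloxacin and ampicillin served as reference drugs.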

Bacillus subtilis = assay: Antibacterial activity against Bacillus subtilis NCIM 2063 by broth dilution method; type: functional; outline: as §1
Candida albicans = assay: Antifungal activity against Candida albicans NCIM 3471 by agar dilution method; type: functional
Outline: (§2)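 MIC determined by standard agar dilution per CLSI guidelines. Fluconazole and miconazole were reference drugs, and dimethyl sulfoxide was the solvent control.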

Aspergillus flavus = assay: Antifungal activity against Aspergillus flavus NCIM 539 by agar dilution method; type: functional; outline: as §2
Aspergillus niger = assay: Antifungal activity against Aspergillus niger NCIM 1196 by agar dilution method; type: functional; outline: as §2
Staphylococcus aureus = assay: Antibacterial activity against Staphylococcus aureus NCIM 2901 by broth dilution method; type: functional; outline: as §1
Escherichia coli [2] = assay: Antibacterial activity against Escherichia coli NCIM 2256 by broth dilution method

Compound: COC(=O)C1=C(C(=O)OC)N(c2cccc([N+](=O)[O-])c2)CN(c2cccc([N+](=O)[O-])c2)C1
- MIC (Escherichia coli [1]): 80 µg/mL (≈ 181 µM)
- MIC (Bacillus subtilis): 100 µg/mL (≈ 226 µM)
- MIC (Candida albicans): 100 µg/mL (≈ 226 µM)
- MIC (Aspergillus flavus): 100 µg/mL (≈ 226 µM)
- MIC (Aspergillus niger): 100 µg/mL (≈ 226 µM)
- MIC (Staphylococcus aureus): 80 µg/mL (≈ 181 µM)

Compound: CCOC(=O)C1=C(C(=O)OCC)N(c2ccccn2)CN(c2ccccn2)C1
- MIC (Escherichia coli [1]): 60 µg/mL (≈ 157 µM)
- MIC (Bacillus subtilis): 20 µg/mL (≈ 52.3 µM)
- MIC (Candida albicans): 25 µg/mL (≈ 65.4 µM)
- MIC (Aspergillus flavus): 12.5 µg/mL (≈ 32.7 µM)
- MIC (Aspergillus niger): 25 µg/mL (≈ 65.4 µM)
- MIC (Staphylococcus aureus): 100 µg/mL (≈ 261 µM)

Compound: CCOC(=O)C1=C(C(=O)OCC)N(c2ccccc2)CN(c2ccccc2)C1
- MIC (Escherichia coli [1]): 15 µg/mL (≈ 39.4 µM)
- MIC (Bacillus subtilis): 25 µg/mL (≈ 65.7 µM)
- MIC (Candida albicans): 50 µg/mL (≈ 131 µM)
- MIC (Aspergillus flavus): 25 µg/mL (≈ 65.7 µM)
- MIC (Aspergillus niger): 25 µg/mL (≈ 65.7 µM)
- MIC (Staphylococcus aureus): 60 µg/mL (≈ 158 µM)

Compound: COC(=O)C1=C(C(=O)OC)N(c2ccc(Cl)cc2)CN(c2ccc(Cl)cc2)C1
- MIC (Escherichia coli [1]): 60 µg/mL (≈ 142 µM)
- MIC (Bacillus subtilis): 40 µg/mL (≈ 94.9 µM)
- MIC (Candida albicans): 25 µg/mL (≈ 59.3 µM)
- MIC (Aspergillus flavus): 25 µg/mL (≈ 59.3 µM)
- MIC (Aspergillus niger): 25 µg/mL (≈ 59.3 µM)
- MIC (Staphylococcus aureus): 100 µg/mL (≈ 237 µM)

Compound: CCOC(=O)C1=C(C(=O)OCC)N(c2nc3ccc(OC)cc3s2)CN(c2nc3ccc(OC)cc3s2)C1
- MIC (Escherichia coli [1]): 15 µg/mL (≈ 27 µM)
- MIC (Bacillus subtilis): 20 µg/mL (≈ 36.1 µM)
- MIC (Candida albicans): 25 µg/mL (≈ 45.1 µM)
- MIC (Aspergillus flavus): 12.5 µg/mL (≈ 22.5 µM)
- MIC (Aspergillus niger): 12.5 µg/mL (≈ 22.5 µM)
- MIC (Staphylococcus aureus): 100 µg/mL (≈ 180 µM)

Compound: OC(Cn1cncn1)(Cn1cncn1)c1ccc(F)cc1F [FLUCONAZOLE]
- MIC (Candida albicans): 40 µg/mL (≈ 131 µM)
- MIC (Aspergillus flavus): 25 µg/mL (≈ 81.6 µM)
- MIC (Aspergillus niger): 25 µg/mL (≈ 81.6 µM)

Compound: CCOC(=O)C1=C(C(=O)OCC)N(c2cccc([N+](=O)[O-])c2)CN(c2cccc([N+](=O)[O-])c2)C1
- MIC (Escherichia coli [1]): 100 µg/mL (≈ 213 µM)
- MIC (Bacillus subtilis): 60 µg/mL (≈ 128 µM)
- MIC (Candida albicans): 100 µg/mL (≈ 213 µM)
- MIC (Aspergillus flavus): 100 µg/mL (≈ 213 µM)
- MIC (Aspergillus niger): 100 µg/mL (≈ 213 µM)
- MIC (Staphylococcus aureus): 100 µg/mL (≈ 213 µM)

Compound: CCOC(=O)C1=C(C(=O)OCC)N(c2ccc(Cl)cc2)CN(c2ccc(Cl)cc2)C1
- MIC (Escherichia coli [1]): 15 µg/mL (≈ 33.4 µM)
- MIC (Bacillus subtilis): 25 µg/mL (≈ 55.6 µM)
- MIC (Candida albicans): 25 µg/mL (≈ 55.6 µM)
- MIC (Aspergillus flavus): 25 µg/mL (≈ 55.6 µM)
- MIC (Aspergillus niger): 25 µg/mL (≈ 55.6 µM)
- MIC (Staphylococcus aureus): 80 µg/mL (≈ 178 µM)

Compound: COC(=O)C1=C(C(=O)OC)N(c2ccc(O)cc2)CN(c2ccc(O)cc2)C1
- MIC (Escherichia coli [1]): 80 µg/mL (≈ 208 µM)
- MIC (Candida albicans): 75 µg/mL (≈ 195 µM)
- MIC (Escherichia coli [2]): 80 µg/mL (≈ 208 µM)
- MIC (Aspergillus flavus): 50 µg/mL (≈ 130 µM)
- MIC (Aspergillus niger): 50 µg/mL (≈ 130 µM)
- MIC (Staphylococcus aureus): 90 µg/mL (≈ 234 µM)

Compound: COC(=O)C1=C(C(=O)OC)N(c2nc3ccc(OC)cc3s2)CN(c2nc3ccc(OC)cc3s2)C1
- MIC (Escherichia coli [1]): 40 µg/mL (≈ 76 µM)
- MIC (Bacillus subtilis): 25 µg/mL (≈ 47.5 µM)
- MIC (Candida albicans): 25 µg/mL (≈ 47.5 µM)
- MIC (Aspergillus flavus): 12.5 µg/mL (≈ 23.7 µM)
- MIC (Aspergillus niger): 12.5 µg/mL (≈ 23.7 µM)
- MIC (Staphylococcus aureus): 100 µg/mL (≈ 190 µM)

Compound: O=C(O)c1cn(C2CC2)c2cc(N3CCNCC3)c(F)cc2c1=O [CIPROFLOXACIN]
- MIC (Escherichia coli [1]): 15 µg/mL (≈ 45.3 µM)
- MIC (Bacillus subtilis): 25 µg/mL (≈ 75.4 µM)

Compound: CC1(C)S[C@@H]2[C@H](NC(=O)[C@H](N)c3ccccc3)C(=O)N2[C@H]1C(=O)O [AMPICILLIN]
- MIC (Escherichia coli [1]): 50 µg/mL (≈ 143 µM)
- MIC (Escherichia coli [2]): 50 µg/mL (≈ 143 µM)
- MIC (Staphylococcus aureus): 50 µg/mL (≈ 143 µM)

Compound: CCOC(=O)C1=C(C(=O)OCC)N(c2ccc(O)cc2)CN(c2ccc(O)cc2)C1
- MIC (Escherichia coli [1]): 50 µg/mL (≈ 121 µM)
- MIC (Bacillus subtilis): 40 µg/mL (≈ 97 µM)
- MIC (Candida albicans): 75 µg/mL (≈ 182 µM)
- MIC (Aspergillus flavus): 50 µg/mL (≈ 121 µM)
- MIC (Aspergillus niger): 50 µg/mL (≈ 121 µM)
- MIC (Staphylococcus aureus): 100 µg/mL (≈ 242 µM)

Compound: COC(=O)C1=C(C(=O)OC)N(c2ccccc2)CN(c2ccccc2)C1
- MIC (Escherichia coli [1]): 60 µg/mL (≈ 170 µM)
- MIC (Bacillus subtilis): 30 µg/mL (≈ 85.1 µM)
- MIC (Candida albicans): 50 µg/mL (≈ 142 µM)
- MIC (Aspergillus flavus): 25 µg/mL (≈ 70.9 µM)
- MIC (Aspergillus niger): 25 µg/mL (≈ 70.9 µM)
- MIC (Staphylococcus aureus): 90 µg/mL (≈ 255 µM)

Compound: Clc1ccc(COC(Cn2ccnc2)c2ccc(Cl)cc2Cl)c(Cl)c1 (stereo not drawn) [MICONAZOLE]
- MIC (Candida albicans): 12.5 µg/mL (≈ 30 µM)
- MIC (Aspergillus flavus): 12.5 µg/mL (≈ 30 µM)
- MIC (Aspergillus niger): 12.5 µg/mL (≈ 30 µM)

Compound: COC(=O)C1=C(C(=O)OC)N(c2ccccn2)CN(c2ccccn2)C1
- MIC (Escherichia coli [1]): 60 µg/mL (≈ 169 µM)
- MIC (Bacillus subtilis): 40 µg/mL (≈ 113 µM)
- MIC (Candida albicans): 25 µg/mL (≈ 70.5 µM)
- MIC (Aspergillus flavus): 12.5 µg/mL (≈ 35.3 µM)
- MIC (Aspergillus niger): 25 µg/mL (≈ 70.5 µM)
- MIC (Staphylococcus aureus): 80 µg/mL (≈ 226 µM)
